# Laboratory results from ChEMBL document CHEMBL4020823, “Highly Selective, Potent, and Oral mTOR Inhibitor for Treatment of Cancer as Autophagy Inducer” (J Med Chem, 2018).
# Activity calls are given as the source filed them. The calls are words filed in the database; no cut-off is given here.
# Experiments:
# [1] = system: T47D; experiment: Cell cycle arrest in human T47D cells assessed as accumulation at G0/G1 phase at 0.25 to 0.5 uM after 24 hrs by propidium iodide-staining based flow cytometric analysis; assay type: functional
# How it was run: (§1)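 Cells were seeded at 5 × 10^5 cells/mL. At 24 h after plating they were treated with increasing concentrations for 24 h, washed in PBS, and fixed in ice-cold 70% ethanol for at least 24 h. They were stained with propidium iodide plus RNase A for 30 min at 37 °C and analysed by flow cytometry for phase distribution.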
# [2] = system: T47D; experiment: Antitumor activity against human T47D cells xenografted in BALB/c nude mouse assessed as decrease in tumor growth at 30 mg/kg, po administered via gavage after 3 weeks relative to control; assay type: functional; settings: 504 h, read-out: TGI
# [3] = organism: Homo sapiens; experiment: Inhibition of mTORC1 in human T47D cells assessed as reduction in 4E-BP1 phosphorylation at Ser65 residues at 0.25 to 0.5 uM by Western blot analysis; assay type: cell-based
# How it was run: (§2)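 Cells treated with the indicated concentrations, then whole-cell lysates immunoblotted. mTORC1 activity read as S6 and 4E-BP1 phosphorylation; mTORC2 activity read as AKT Ser473 phosphorylation. Blocking in 5% skim milk, primary antibodies at 4 °C overnight, peroxidase-conjugated secondary, ECL detection.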
# [4] = Half life in Sprague-Dawley rat at 20 mg/kg, po administered as single dose by HPLC analysis; assay type: ADME, organism-based; settings: in vivo
# How it was run: (§3)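 Rats fasted overnight, then given one 20 mg/kg dose either iv or po. Blood was collected and centrifuged at once to obtain plasma. Plasma drug levels were measured by HPLC, and PK parameters were derived from the concentration-time data.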
# [5] = system: OVCAR-5; experiment: Growth inhibition of human OVCAR5 cells after 72 hrs by CCK8 assay; assay type: functional, cell-based; settings: OVCAR-5, 72 h
# How it was run: (§4)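 Cells were seeded at 2000–3000 per well and grown 24 h in serum-containing medium. They were then exposed to serially diluted compound for 72 h at 37 °C, 5% CO2. CCK8 reagent was added for 1–4 h and absorbance read at 450 nm. Inhibition = (AC − AS)/(AC − Ab) × 100%. IC50 is the average of at least three independent determinations.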
# [6] = system: T47D; experiment: Antitumor activity against human T47D cells xenografted in BALB/c nude mouse assessed as tumor weight at 60 mg/kg, po administered via gavage after 3 weeks (reference value: 1.23 g); assay type: functional
# [7] = organism: Mus musculus; experiment: Inhibition of full length recombinant mouse p85alpha/PI3K p110alpha E542K mutant at 1 uM relative to control
# How it was run: (§5)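 Eurofins KinaseProfiler panel with compound at a single 1 μM concentration. ATP at the Km of each kinase. Result is % inhibition, mean of two independent experiments.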
# [8] = system: SiHa; experiment: Induction of autophagy in human SiHa cells assessed as increase in LC3-2 level at 0.5 to 1 uM after 48 hrs by Western blot analysis; assay type: functional, cell-based
# How it was run: (§6)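 Cells treated with test agents at several concentrations for 2 days (48 h). LC3B-II detected by Western blot on lysates, with β-actin as internal control. Membranes blocked in 5% skim milk, primary antibodies at 4 °C overnight, peroxidase-conjugated anti-mouse or anti-rabbit IgG secondary, ECL detection.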
# [9] = MRT (0 to infinity) in Sprague-Dawley rat at 20 mg/kg, iv administered as single dose by HPLC analysis; assay type: ADME, organism-based; settings: in vivo
# How it was run: (§7)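 Rats fasted overnight, then given a single 20 mg/kg dose either iv or po. Blood collected and centrifuged immediately to obtain plasma. Plasma drug levels measured by HPLC, and pharmacokinetic parameters derived from both routes.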
# [10] = organism: Mus musculus; experiment: Inhibition of full length recombinant mouse PI3K p110alpha/p65alpha at 1 uM relative to control; how it was run: as §5
# [11] = biological target: Serine/threonine-protein kinase mTOR (Homo sapiens, UniProt P42345); experiment: Inhibition of N-terminal FLAG-tagged recombinant human mTOR (1362 to end residues)
# [12] = system: MCF7; experiment: Cell cycle arrest in human MCF7 cells assessed as accumulation at G0/G1 phase at 0.25 to 0.5 uM after 24 hrs by propidium iodide-staining based flow cytometric analysis; assay type: functional; how it was run: as §1
# [13] = Clearance in Sprague-Dawley rat at 20 mg/kg, po administered as single dose by HPLC analysis; assay type: ADME, organism-based; settings: in vivo; how it was run: as §3
# [14] = system: MDA-MB-231; experiment: Growth inhibition of human MDA-MB-231 cells after 72 hrs by CCK8 assay; assay type: functional, cell-based; settings: MDA-MB-231, 72 h; how it was run: as §4
# [15] = organism: Homo sapiens; experiment: Inhibition of mTORC1 in human SiHa cells assessed as reduction in S6 phosphorylation at Ser 240/244 residues at 0.25 to 0.5 uM by Western blot analysis; assay type: cell-based; how it was run: as §2
# [16] = Clearance in Sprague-Dawley rat at 20 mg/kg, iv administered as single dose by HPLC analysis; assay type: ADME, organism-based; settings: in vivo; how it was run: as §3
# [17] = system: SiHa; experiment: Cell cycle arrest in human SiHa cells assessed as accumulation at G0/G1 phase at 0.25 to 0.5 uM after 24 hrs by propidium iodide-staining based flow cytometric analysis; assay type: functional; how it was run: as §1
# [18] = Volume of distribution at steady state in Sprague-Dawley rat at 20 mg/kg, iv administered as single dose by HPLC analysis; assay type: ADME, organism-based; settings: in vivo, read-out: Vdss; how it was run: as §7
# [19] = system: MDA-MB-231; experiment: Cell cycle arrest in human MDA-MB-231 cells assessed as accumulation at G0/G1 phase at 0.25 to 0.5 uM after 24 hrs by propidium iodide-staining based flow cytometric analysis; assay type: functional; how it was run: as §1
# [20] = system: T47D; experiment: Cell cycle arrest in human T47D cells assessed as decrease in S-phase at 0.25 to 0.5 uM after 24 hrs by propidium iodide-staining based flow cytometric analysis; assay type: functional; how it was run: as §1
# [21] = biological target: PI3K p110 beta/p85 alpha (Mus musculus) (UniProt P26450+Q8BTI9); experiment: Inhibition of full length recombinant mouse PI3K p110beta/p85alpha at 1 uM relative to control; assay type: protein-complex assay; how it was run: as §5
# [22] = system: MCF7; experiment: Induction of autophagy in human MCF7 cells assessed as increase in LC3-2 level at 0.25 to 0.5 uM after 48 hrs by Western blot analysis; assay type: functional, cell-based
# How it was run: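 Cells were treated for 48 h (2 days) with varying concentrations. Whole-cell lysates were immunoblotted for LC3B-II with β-actin as the internal control. Membranes were blocked in 5% skim milk, incubated with primary antibody overnight at 4 °C, then with peroxidase-conjugated secondary, and developed by ECL.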
# [23] = Cmax in Sprague-Dawley rat at 20 mg/kg, po administered as single dose by HPLC analysis; assay type: ADME, organism-based; set-up: dose 20 mg/kg, route oral; settings: in vivo; how it was run: as §3
# [24] = system: MCF7; experiment: Induction of autophagy in human MCF7 cells assessed as increase in LC3-2 puncta level after 48 hrs by immunofluorescence staining based microscopic analysis; assay type: functional, cell-based
# [25] = system: T47D; experiment: Induction of autophagy in human T47D cells assessed as increase in LC3-2 level at 0.25 to 0.5 uM after 48 hrs by Western blot analysis; assay type: functional, cell-based; how it was run: as §6
# [26] = system: SiHa; experiment: Growth inhibition of human SiHa cells after 72 hrs by CCK8 assay; assay type: functional, cell-based; how it was run: as §4
# [27] = Half life in Sprague-Dawley rat at 20 mg/kg, iv administered as single dose by HPLC analysis; assay type: ADME, organism-based; settings: in vivo; how it was run: as §3
# [28] = system: T47D; experiment: Antitumor activity against human T47D cells xenografted in BALB/c nude mouse assessed as decrease in tumor growth at 15 mg/kg, po administered via gavage after 3 weeks relative to control; assay type: functional; settings: 504 h, read-out: TGI
# [29] = organism: Homo sapiens; experiment: Inhibition of full length recombinant human PI3K p110alpha/p65alpha at 1 uM relative to control; how it was run: as §5
structure (smiles),measurement,setting,value
N#CCN1CCC(n2c(=O)cnc3cnc4ccc(-c5ccc(N)nc5)cc4c32)CC1,Activity,[1],Active
same,inhibition in vivo at 30 mg/kg,[2],75.6%
same,inhibition,[3],Active
same,half-life,[4],9.98 h
same,IC50,[5],2830 nM
same,Activity,[6],0.194 g
same,inhibition,[7],10%
same,Activity,[8],Active
same,MRT inf,[9],11.6 h
same,inhibition,[10],9%
same,IC50,[11],7 nM
same,Activity,[12],Active
same,CL/F,[13],58.5 mL/min/kg
same,IC50,[14],100 nM
same,inhibition,[15],Active
same,clearance,[16],25.5 mL/min/kg
same,Activity,[17],Active
same,Vd,[18],16.7 L/kg
same,Activity,[19],Active
same,Activity,[20],Active
same,inhibition,[21],5%
same,Activity,[22],Active
same,Cmax,[23],807 ng/mL
same,Activity,[24],Dose-dependent effect
same,Activity,[25],Active
same,IC50,[26],110 nM
same,half-life,[27],7.57 h
same,inhibition in vivo at 15 mg/kg,[28],63.2%
same,inhibition,[29],5%
